Published values of several laboratories.
Lines come from different studies, so protocols differ.
RPS6KA3 N-terminal kinase domain: Ribosomal protein S6 kinase alpha-3, N-terminal kinase domain (RPS6KA3, Homo sapiens, UniProt P51812)
RPS6KA3: Ribosomal protein S6 kinase alpha-3 (RPS6KA3, Homo sapiens, UniProt P51812)

Compound | target | observed | action | method | concentration | measurement | result
Cn1cncc1[C@](O)(COc1ccc(C#N)cc1-c1ccc(OC(F)(F)F)cc1)c1ccc(C#N)cc1 | RPS6KA3 N-terminal kinase domain | cell-free assay |  | competition with immobilised ligand | 1 µM | remaining binding | 100%
Cn1cc(-c2cc(F)cc(N3CCn4c(cc5c4CCCC5)C3=O)c2CO)cc(Nc2ccc(N3CCN(C4COC4)CC3)cn2)c1=O | RPS6KA3 | enzyme activity | inhibitor |  | 0.1 µM | inhibition | 7%
Cc1nn(C)cc1-c1nc2c(N3CCN(Cc4ccc(Cl)cc4)CC3)c(Cl)cnc2[nH]1 | RPS6KA3 N-terminal kinase domain | binding |  | competition with immobilised ligand | 1 µM | remaining binding | 84%
Nc1ncc(-c2nc(N3CCOCC3)nc(N3CCOCC3)n2)c(C(F)F)n1 | RPS6KA3 N-terminal kinase domain | binding |  | competition with immobilised ligand | 10 µM | remaining binding | 59%
O=c1[nH]c2ccccc2n1C1CCN(Cc2ccc(-c3[nH]c4cc5ncnc5cc4nc3-c3ccccc3)cc2)CC1 | RPS6KA3 | cell-free assay |  |  | 0.5 µM | remaining signal | 96.6%
N#CC1(c2ccccn2)CCN(Cc2cc(C(=O)O)c(=O)n3ccccc23)CC1 | Ribosomal protein S6 kinase alpha-3, C-terminal kinase domain (RPS6KA3, Homo sapiens, UniProt P51812) | cell-free assay |  | competition with immobilised ligand | 1 µM | remaining binding | 100%
CC(C)(C)c1cc(C=C(C#N)C#N)cc(Br)c1O | RPS6KA3 | enzyme activity | inhibitor |  | 0.5 µM | remaining activity | 92.2%
Cn1cc(-c2cccc(N3CCc4c(sc5c4CC(C)(C)C5)C3=O)c2CO)cc(Nc2ccncn2)c1=O | RPS6KA3 | enzyme activity | inhibitor |  | 1 µM | inhibition | 1%
COc1cc(Nc2ncc(F)c(Nc3ccc4c(n3)NC(=O)C(C)(C)O4)n2)cc(OC)c1OC | RPS6KA3 N-terminal kinase domain | binding |  | competition with immobilised ligand | 10 µM | inhibition | 88%
